# Activity calls are given as the source filed them.
# Experiments:
# [1] = target: T1, Apoptosis regulator Bcl-2 (Homo sapiens, UniProt P10415); assay: Inhibition of N-terminal 6xHis-tagged human Bcl-2 expressed in Escherichia coli BL21 (DE3) after 2 hrs by fluorescence polarization assay
# [2] = system: Mus musculus; assay: Toxicity in SCID mouse assessed as body weight loss at 25 mg/kg, iv administered 5 days per week for 2 weeks relative to vehicle-treated control; assay type: organism-based; parameters: dose 25 mg/kg, route intravenous; conditions: in vivo
# Summary of the method: (§1)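 Tolerability tested in SCID mice given daily i.v. doses, 5 days a week for 2 weeks. Body weight loss tracked against a 10% threshold.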
# [3] = Antitumor activity against human NCI-H146 cells xenografted in SCID mouse assessed as tumor free incidence at 25 mg/kg, iv measured on day 58 post tumor implantation; assay type: functional
# Summary of the method: (§2)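 SCID mice bearing H146 xenografts randomized at 40–110 mm3 tumor volume (mean 70 mm3), 8 per group. Dosed intravenously, daily, 5 days a week for 2 weeks, with a vehicle control group. Tumor size and body weight measured 3 times weekly during dosing and twice weekly afterwards. Tumor volumes reported as mean ± SEM.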
# [4] = system: Mus musculus; assay: Toxicity in SCID mouse assessed as body weight loss at 50 mg/kg, iv administered 5 days per week for 2 weeks relative to vehicle-treated control; assay type: organism-based; parameters: dose 50 mg/kg, route intravenous; conditions: in vivo; summary of the method: as §1
# [5] = system: NCI-H146; assay: Induction of apoptosis in human NCI-H146 cells assessed as cell viability after 24 hrs by trypan blue exclusion assay; assay type: functional, cell-based
# Summary of the method: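 H146 cells exposed to a range of compound concentrations for 24 hr, then harvested and stained with trypan blue. Cells staining blue or looking morphologically unhealthy were scored as dead. At least 100 cells counted per sample.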
# [6] = target: T1, Apoptosis regulator Bcl-2
# [7] = system: NCI-H146; assay: Antitumor activity against human NCI-H146 cells xenografted in SCID mouse assessed as tumor regression at 25 mg/kg, iv administered 5 days per week for 2 weeks; assay type: functional, organism-based; parameters: dose 25 mg/kg; summary of the method: as §2
# [8] = system: NCI-H146; assay: Induction of apoptosis in human NCI-H146 cells assessed as cell viability at 10 nM after 24 hrs by trypan blue exclusion assay; assay type: functional; conditions: NCI-H146, 24 h, read-out: Activity
# Summary of the method: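 H146 small-cell lung cancer cells exposed to serial compound concentrations for 24 hr, then collected and stained with trypan blue. Blue-stained or morphologically unhealthy cells were scored as dead, with at least 100 cells counted per sample.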
# [9] = Inhibition of c-terminally truncated N-terminal 8xHis-tagged human Bcl-xL deletion mutant expressed in Escherichia coli BL21 (DE3) after 2 hrs by fluorescence polarization assay
# [10] = system: NCI-H146; assay: Induction of apoptosis in human NCI-H146 cells xenografted in SCID mouse assessed as caspase 3 cleavage at 25 mg/kg, iv after 3 to 24 hrs by Western blot analysis; assay type: functional, organism-based; parameters: dose 25 mg/kg
# Summary of the method: (§3)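 SCID mice bearing H146 xenografts (100–200 mm3) received one i.v. dose, with a vehicle control group. Tumors harvested at 3, 6 and 24 h. PARP cleavage and caspase-3 cleavage assessed by Western blot.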
# [11] = Cytotoxicity against human NCI-H146 cells assessed as growth inhibition after 4 days by WST-8 assay; assay type: functional, cell-based; conditions: NCI-H146, 96 h
# [12] = system: NCI-H1417; assay: Cytotoxicity against human H1417 cells assessed as growth inhibition after 4 days by WST-8 assay; assay type: functional, cell-based; conditions: NCI-H1417, 96 h
# [13] = system: NCI-H146; assay: Induction of apoptosis in human NCI-H146 cells assessed as PARP cleavage at 10 nM after 24 hrs by Western blot analysis; assay type: functional, cell-based
# Summary of the method: (§4)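 H146 cells treated for 24 hr, then lysed on ice for 20 min in RIPA buffer with PMSF and protease inhibitors. Cleared lysates normalized by protein assay and run on 4–20% SDS-PAGE, then blotted to PVDF. Probed with rabbit antibodies to PARP and caspase-3 (cleaved forms detected), GAPDH as loading control, with HRP chemiluminescence detection.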
# [14] = system: NCI-H146; assay: Induction of apoptosis in human NCI-H146 cells xenografted in SCID mouse assessed as PARP cleavage at 25 mg/kg, iv after 3 to 6 hrs by Western blot analysis; assay type: functional, organism-based; parameters: dose 25 mg/kg; summary of the method: as §3
# [15] = system: NCI-H146; assay: Induction of apoptosis in human NCI-H146 cells assessed as caspase 3 activation at 10 nM after 24 hrs by Western blot analysis; assay type: functional, cell-based; summary of the method: as §4
# [16] = system: NCI-H146; assay: Antitumor activity against human NCI-H146 cells xenografted in SCID mouse assessed as tumor free incidence at 25 mg/kg, iv measured on day 47 post tumor implantation; assay type: functional, organism-based; parameters: dose 25 mg/kg; summary of the method: as §2
# [17] = Toxicity in iv dosed SCID mouse administered 5 days per week for 2 weeks; assay type: organism-based; conditions: in vivo
# [18] = system: NCI-H146; assay: Antitumor activity against human NCI-H146 cells xenografted in SCID mouse assessed as tumor growth inhibition at 50 mg/kg, iv administered 5 days per week for 2 weeks; assay type: functional, organism-based; parameters: dose 50 mg/kg; summary of the method: as §2
# [19] = system: NCI-H146; assay: Induction of apoptosis in human NCI-H146 cells xenografted in SCID mouse assessed as caspase 3 cleavage at 50 mg/kg, iv after 3 to 24 hrs by Western blot analysis; assay type: functional, organism-based; parameters: dose 50 mg/kg; summary of the method: as §3
# [20] = system: NCI-H146; assay: Induction of apoptosis in human NCI-H146 cells assessed as PARP cleavage at 100 nM after 24 hrs by Western blot analysis; assay type: functional, cell-based; summary of the method: as §4
# [21] = system: Mus musculus; assay: Toxicity in SCID mouse assessed as body weight loss at 75 mg/kg, iv administered 5 days per week for 2 weeks relative to vehicle-treated control; assay type: organism-based; parameters: dose 75 mg/kg, route intravenous; conditions: in vivo; summary of the method: as §1
# [22] = system: NCI-H146; assay: Antitumor activity against human NCI-H146 cells xenografted in SCID mouse assessed as tumor regression at 50 mg/kg, iv administered 5 days per week for 2 weeks; assay type: functional, organism-based; parameters: dose 50 mg/kg; summary of the method: as §2
# [23] = system: NCI-H146; assay: Induction of apoptosis in human NCI-H146 cells assessed as caspase 3 activation at 100 nM after 24 hrs by Western blot analysis; assay type: functional, cell-based; summary of the method: as §4
# [24] = system: NCI-H146; assay: Induction of apoptosis in human NCI-H146 cells xenografted in SCID mouse assessed as PARP cleavage at 50 mg/kg, iv after 3 to 6 hrs by Western blot analysis; assay type: functional, organism-based; parameters: dose 50 mg/kg; summary of the method: as §3
# [25] = system: Mus musculus; assay: Toxicity in SCID mouse assessed as body weight loss at 10 mg/kg, iv administered 5 days per week for 2 weeks relative to vehicle-treated control; assay type: organism-based; parameters: dose 10 mg/kg, route intravenous; conditions: in vivo; summary of the method: as §1
# T1 sequence (P10415 whole entry): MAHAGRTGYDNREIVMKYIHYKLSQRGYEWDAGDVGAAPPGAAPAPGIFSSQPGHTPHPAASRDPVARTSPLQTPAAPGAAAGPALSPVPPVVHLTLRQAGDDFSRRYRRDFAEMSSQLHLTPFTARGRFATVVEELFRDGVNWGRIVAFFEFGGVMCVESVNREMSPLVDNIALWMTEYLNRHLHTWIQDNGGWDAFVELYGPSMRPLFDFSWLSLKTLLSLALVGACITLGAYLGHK
SMILES,IC50 [1] [nM],Activity [2] [%],Activity [4] [%],Activity [5],Ki [6] [nM],viability at 0.01 µM [8] [%],IC50 [9] [nM],IC50 [11] [nM],IC50 [12] [nM],MTD at 2 weeks [17] [mg/kg],also measured
CCn1c(C)c(C(=O)O)c(-c2cccc(N3CCN(c4ccc(NS(=O)(=O)c5ccc(N[C@H](CCN6CCC(O)CC6)CSc6ccccc6)c(S(=O)(=O)C(F)(F)F)c5)cc4)CC3)c2)c1-c1ccc(Cl)cc1,5.4,< 10,> 10,Dose-dependent effect,1.2,> 50,6,22,21,25,Activity [3]: 71%; Activity [7]: Active; Activity [10]: Active; Activity [13]: Active; Activity [14]: Active; Activity [15]: Active; Activity [16]: Active
Cc1c(C(=O)O)c(-c2cccc(N3CCN(c4ccc(NS(=O)(=O)c5ccc(N[C@H](CCN6CCC(O)CC6)CSc6ccccc6)c(S(=O)(=O)C(F)(F)F)c5)cc4)CC3)c2)c(-c2ccc(Cl)cc2)n1C,10.2,–,< 10,Dose-dependent effect,2.4,–,7,108,125,50,TGI [18]: Active; Activity [19]: Active; Activity [20]: Active; Activity [21]: > 10%; Activity [22]: inactive; Activity [23]: Active; Activity [24]: Active
Cc1c(C(=O)O)c(-c2cccc(N3CCN(c4ccc(NS(=O)(=O)c5ccc(N[C@H](CCN6CCC(O)CC6)CSc6ccccc6)c(S(=O)(=O)C(F)(F)F)c5)cc4)CC3)c2)c(-c2ccc(Cl)cc2)n1C(C)C,4,> 10,–,Dose-dependent effect,0.8,> 50,3.9,13,9,10,Activity [25]: < 10%
